Test results: ChEMBL document CHEMBL1153083, “Antiprotozoal, anticancer and antimicrobial activities of dihydroartemisinin acetal dimers and monomers” (Bioorg Med Chem, 2009)
The source made the active and inactive calls. The rule behind the calls is not given here.

What was measured:
Plasmodium falciparum [1] = assay: Antiplasmodial activity against Plasmodium falciparum D6 infected in RBCs by parasitic LDH release assay; format: functional, organism-based
Outline: (§1)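 Infected erythrocytes at 2% parasitemia and 2% hematocrit, in RPMI 1640 with 10% human serum and amikacin 60 μg/mL, were exposed to serial dilutions under N2/O2/CO2 (90:5:5) at 37°C for 72 h. LDH was read with Malstat reagent (30 min), then NBT/PES in the dark (60 min), stopped with 5% acetic acid, at 650 nm. IC50 came from percent growth dose-response curves.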

[2] = Selectivity index, ratio of TC50 for african green monkey (Cercopithecus aethiops) Vero cells to IC50 for Plasmodium falciparum D6; format: toxicity, cell-based
Plasmodium falciparum [3] = assay: Antiplasmodial activity against Plasmodium falciparum W2 infected in RBCs by parasitic LDH release assay; format: functional, organism-based; outline: as §1
[4] = Selectivity index, ratio of TC50 for african green monkey (Cercopithecus aethiops) Vero cells to IC50 for Plasmodium falciparum W2; format: toxicity, cell-based
[5] = Toxicity against african green monkey Vero cells; format: cell-based; conditions: chlorocebus sabaeus
Outline: (§2)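 Cells seeded at 25,000 per well and incubated 24 h, then exposed to samples for 48 h. Viable cells were counted by neutral red, with DMSO as vehicle control. IC50 or TC50 values were derived from logarithmic plots of growth inhibition versus concentration.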

Leishmania donovani = assay: Antileishmanial activity against Leishmania donovani promastigotes after 48 hrs by alamar blue assay; format: functional, organism-based; conditions: for IC50: read-out: IC50
SK-MEL = assay: Cytotoxicity against human SK-MEL cells after 48 hrs by neutral red assay; format: functional, cell-based; outline: as §2
KB = assay: Cytotoxicity against human KB cells after 48 hrs by neutral red assay; format: functional, cell-based; outline: as §2
BT-549 = assay: Cytotoxicity against human BT549 cells after 48 hrs by neutral red assay; format: functional, cell-based; outline: as §2
SK-OV-3 = assay: Cytotoxicity against human SKOV3 cells after 48 hrs by neutral red assay; format: functional, cell-based; outline: as §2
Vero = assay: (§3) Toxicity against african green monkey Vero cells after 48 hrs by neutral red assay; format: cell-based; conditions: chlorocebus sabaeus, vero, 48 h; outline: as §2
[6] = Toxicity against pig LLC-PK11 cells after 48 hrs by neutral red assay; format: cell-based, Sus scrofa; conditions: for TC50: llc-pk11, 48 h; for CC50 at 48 h: LLC-PK11 cells, read-out: TC50; outline: as §2
Candida albicans = assay: Antifungal activity against Candida albicans ATCC 90028 by modified CLSI/NCCLS method; format: functional, organism-based
Cryptococcus neoformans = assay: Antifungal activity against Cryptococcus neoformans ATCC 90113 by modified CLSI/NCCLS method; format: functional, organism-based
Aspergillus fumigatus = assay: Antifungal activity against Aspergillus fumigatus ATCC 90906 by modified CLSI/NCCLS method; format: functional, organism-based
Staphylococcus aureus [7] = assay: Antibacterial activity against methicillin-resistant Staphylococcus aureus ATCC 43300 by modified CLSI/NCCLS method; format: functional, organism-based
Escherichia coli = assay: Antibacterial activity against Escherichia coli ATCC 35218 by modified CLSI/NCCLS method; format: functional, organism-based
Pseudomonas aeruginosa = assay: Antibacterial activity against Pseudomonas aeruginosa ATCC 27853 by modified CLSI/NCCLS method; format: functional, organism-based
[8] = test system: Mycobacterium intracellulare; assay: Antibacterial activity against Mycobacterium intracellular ATCC 23068 by Franzblau method; format: functional, organism-based
[9] = as §3; format: cell-based; conditions: chlorocebus sabaeus, Vero cells; read-out: TC50; outline: as §2
Nakaseomyces glabratus = assay: Antifungal activity against Candida glabrata ATCC 90030 by modified CLSI/NCCLS method; format: functional, organism-based
Pichia kudriavzevii = assay: Antifungal activity against Candida krusei ATCC 6258 by modified CLSI/NCCLS method; format: functional, organism-based
Staphylococcus aureus [10] = assay: Antibacterial activity against Staphylococcus aureus ATCC 29213 by modified CLSI/NCCLS method; format: functional, organism-based
[11] = Candida albicans, ATCC 90028, read-out: IC50
[12] = Aspergillus fumigatus, ATCC 90906, read-out: IC50
[13] = Escherichia coli, ATCC 35218, read-out: IC50
[14] = Homo sapiens, SK-MEL, 48 h, read-out: IC50
[15] = Homo sapiens, KB, 48 h, read-out: IC50
[16] = Homo sapiens, BT-549, 48 h, read-out: IC50
[17] = Mycobacterium intracellulare, ATCC 23068, read-out: IC50

Structure (SMILES) | IC50 (Plasmodium falciparum [1]) [nM] | selectivity ratio [2] | IC50 (Plasmodium falciparum [3]) [nM] | selectivity ratio [4] | CC50 [5] [nM] | IC90 (Leishmania donovani; Leishmania donovani, 48 h) [nM] | IC50 (SK-MEL; sk-mel) | IC50 (KB; kb) | IC50 (BT-549; bt-549) | IC50 (SK-OV-3; sk-ov-3) | TC50 (Vero) | TC50 [6] | IC50 (Candida albicans; [11]) [nM] | IC50 (Cryptococcus neoformans) [nM] | IC50 (Aspergillus fumigatus; [12]) [nM] | IC50 (Staphylococcus aureus [7]) | IC50 (Escherichia coli; [13]) [nM] | IC50 (Pseudomonas aeruginosa) | IC50 [8] | IC50 (Leishmania donovani; Leishmania donovani, 48 h) [nM] | further results
C[C@H]1[C@@H](OC[C@@H](O)[C@@H](O)CO[C@H]2O[C@@H]3O[C@@]4(C)CC[C@H]5[C@H](C)CC[C@@H]([C@H]2C)[C@@]35OO4)O[C@@H]2O[C@@]3(C)CC[C@H]4[C@H](C)CC[C@@H]1[C@@]24OO3 (relative stereo) | 6.7 | > 1080 | 5.2 | > 1400 | > 7260 | 22900 | Not Active | Not Active | Not Active | Not Active | Not Active | Not Active | 6110 | 1220 | 30500 | Not Active | 15300 | Not Active | Not Active |  | 
C[C@H]1[C@@H](OCC[C@@H](CO[C@H]2O[C@@H]3O[C@@]4(C)CC[C@H]5[C@H](C)CC[C@@H]([C@H]2C)[C@@]35OO4)O[C@H]2O[C@@H]3O[C@@]4(C)CC[C@H]5[C@H](C)CC[C@@H]([C@H]2C)[C@@]35OO4)O[C@@H]2O[C@@]3(C)CC[C@H]4[C@H](C)CC[C@@H]1[C@@]24OO3 | 298 | 18 | 243 | 22 | 5250 | 44200 |  |  |  | Not Active |  |  |  | 16600 |  | Not Active |  | Not Active |  | 5000 | IC50 (SK-MEL; [14]): 240 nM; IC50 (KB; [15]): 110 nM; IC50 (BT-549; [16]): 60 nM; CC50 at 48 h [9]: > 1100 nM; CC50 at 48 h [6]: 70 nM; IC50 (Candida albicans): Not Active; IC50 (Nakaseomyces glabratus): Not Active; IC50 (Pichia kudriavzevii): Not Active; IC50 (Aspergillus fumigatus): Not Active; IC50 (Staphylococcus aureus [10]): Not Active; IC50 (Escherichia coli): Not Active; IC50 [8, 17]: > 22100 nM
C[C@H]1[C@@H](O[C@@H](CO[C@H]2O[C@@H]3O[C@@]4(C)CC[C@H]5[C@H](C)CC[C@@H]([C@H]2C)[C@@]35OO4)[C@H](O)CO)O[C@@H]2O[C@@]3(C)CC[C@H]4[C@H](C)CC[C@@H]1[C@@]24OO3 | 11.7 | 71 | 14 | 59 |  | 29700 | Not Active | Not Active | Not Active | Not Active | Not Active | Not Active | 920 | 530 | 7640 |  | 7640 | Not Active |  | 6400 | IC50 (Staphylococcus aureus [7]; Staphylococcus aureus, ATCC 43300, read-out: IC50): 22900 nM; IC50 [8, 17]: 15300 nM
COc1cccc2c1C(=O)c1c(O)c3c(c(O)c1C2=O)C[C@@](O)(C(=O)CO)C[C@@H]3O[C@H]1C[C@H](N)[C@H](O)[C@H](C)O1 [DOXORUBICIN] |  |  |  |  |  |  |  |  |  |  | Non-toxic |  |  |  |  |  |  |  |  |  | IC50 (SK-MEL; [14]): 1730 nM; IC50 (KB; [15]): 2040 nM; IC50 (BT-549; [16]): 1960 nM; IC50 (SK-OV-3; Homo sapiens, SK-OV-3, 48 h, read-out: IC50): 2040 nM; CC50 at 48 h [6]: 1290 nM
C[C@H]1[C@@H](OCC(=O)CO[C@H]2O[C@@H]3O[C@@]4(C)CC[C@H]5[C@H](C)CC[C@@H]([C@H]2C)[C@@]35OO4)O[C@@H]2O[C@@]3(C)CC[C@H]4[C@H](C)CC[C@@H]1[C@@]24OO3 | 5.3 | 49 | 5.8 | 44 |  | 38500 |  |  |  | Not Active |  |  | 2410 | 880 | 32100 | Not Active |  |  | Not Active | 7400 | IC50 (SK-MEL; [14]): 560 nM; IC50 (KB; [15]): 240 nM; IC50 (BT-549; [16]): 240 nM; CC50 at 48 h [9]: > 8030 nM; CC50 at 48 h [6]: 100 nM; IC50 (Nakaseomyces glabratus): Not Active; IC50 (Pichia kudriavzevii; Pichia kudriavzevii, ATCC 6258, read-out: IC50): 880 nM
C[C@H]1[C@@H](OC/C=C\CO)O[C@@H]2O[C@@]3(C)CC[C@H]4[C@H](C)CC[C@@H]1[C@@]24OO3 | 6.2 | > 2160 | 7.6 | > 1760 | > 13400 |  | Not Active | Not Active | Not Active | Not Active | Not Active | Not Active |  | 560 |  | Not Active |  | Not Active | Not Active | 42300 | IC90 (Leishmania donovani): inactive; IC50 (Candida albicans): Not Active; IC50 (Aspergillus fumigatus): Not Active; IC50 (Escherichia coli): Not Active
C[C@H]1[C@@H](Oc2cccc(N[C@@H]3[C@H](C)O[C@@H]4O[C@@]5(C)CC[C@H]6[C@H](C)CC[C@@H]3[C@@]46OO5)c2)O[C@@H]2O[C@@]3(C)CC[C@H]4[C@H](C)CC[C@@H]1[C@@]24OO3 | 5.8 | > 1290 | 5.9 | > 1250 | > 7410 | 62300 | Not Active | Not Active | Not Active | Not Active | Not Active | Not Active |  | 160 |  | Not Active | 8570 | Not Active | Not Active | 24900 | IC50 (Candida albicans): Not Active; IC50 (Aspergillus fumigatus): Not Active
